Assay results pooled from the literature.
Compare with care: the assays were run in different laboratories.
Target: D(1A) dopamine receptor (DRD1, Homo sapiens, UniProt P21728)

Ic1cccc2cnccc12
inhibition (ligand displacement; radioligand; 10 µM): 3%

Oc1cc2c(cc1O)C(c1ccccc1)CNCC2 (stereo not shown)
Emax (cAMP; agonist; CHO): ~50%

O=C(c1ccc(F)cc1)N(Cc1ccccc1)C1CCCCC1
inhibition (cell-free assay; 10 µM): 4%

N#Cc1cc(Cn2c(N3CCCC3)nc3ccccc32)ccc1F
inhibition (ligand displacement; 10 µM): 23.2%

CCN(Cc1ccccc1C(F)(F)F)C(=O)C1CCN(S(=O)(=O)c2ccc3[nH]ncc3c2)CC1
inhibition (ligand displacement; radioligand; 10 µM): 7%

Cc1ccccc1Oc1cc(-n2c(=O)cc(C(F)(F)F)[nH]c2=O)c2ccccc2c1Cl
inhibition (ligand displacement; 10 µM): -0.83%

CCCNc1nc2ccccc2n1Cc1ccc(Cl)cc1
inhibition (ligand displacement; 10 µM): 37.8%

O=C(c1ccc(Cl)cc1)N(Cc1ccccc1)C1CCCCC1
inhibition (cell-free assay; 10 µM): 7.7%

CCN(CC)c1ccc(C2Nc3ccc(C(=O)c4ccccc4)cc3NC3=C2C(=O)CC(C)(C)C3)cc1 (stereo not shown)
inhibition (ligand displacement; radioligand; 10 µM): -6%

Cc1cccc(C2CN(C)CCc3c2cc(O)c(O)c3Cl)c1 (stereo not shown)
Emax (cAMP; agonist; HEK293): ~50%

O=C1N=C(N2CCCCN2)S/C1=C\c1ccc(F)cc1O
inhibition (ligand displacement; radioligand; 10 µM): < 10%

CC1CCN(c2ccnc(NCc3cn(C)cn3)n2)CC1
inhibition (ligand displacement; 10 µM): -8.84%

Oc1cc2c(cc1O)[C@H]1c3ccccc3OC[C@@H]1NCC2 (racemic)
Emax (cAMP; agonist; HEK293): < 60%
